Tests used:
Rattus norvegicus [1] = assay: Reduction of uric acid level in rat serum at 3 mg/kg, po after 6 hrs by phosphotungstic acid method; type: functional; parameters: scale not given: the % may be the effect or the level left
In short: (§1)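 Rats were dosed orally. Blood was drawn from the orbital sinus 2 or 6 h later, clotted 1 h at room temperature and centrifuged. Serum uric acid was measured by the phosphotungstic acid method. Values are mean ± SD of at least three rats.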

Rattus norvegicus [2] = assay: Reduction of uric acid level in rat serum at 0.3 mg/kg, po after 6 hrs by phosphotungstic acid method; type: functional; parameters: scale not given: the % may be the effect or the level left; in short: as §1
[3] = biological target: T1, Xanthine dehydrogenase/oxidase (Bos taurus, UniProt P80457); assay: Inhibition of bovine milk XOR-mediated uric acid formation after 15 mins by spectrophotometer
T1 sequence (P80457 whole entry): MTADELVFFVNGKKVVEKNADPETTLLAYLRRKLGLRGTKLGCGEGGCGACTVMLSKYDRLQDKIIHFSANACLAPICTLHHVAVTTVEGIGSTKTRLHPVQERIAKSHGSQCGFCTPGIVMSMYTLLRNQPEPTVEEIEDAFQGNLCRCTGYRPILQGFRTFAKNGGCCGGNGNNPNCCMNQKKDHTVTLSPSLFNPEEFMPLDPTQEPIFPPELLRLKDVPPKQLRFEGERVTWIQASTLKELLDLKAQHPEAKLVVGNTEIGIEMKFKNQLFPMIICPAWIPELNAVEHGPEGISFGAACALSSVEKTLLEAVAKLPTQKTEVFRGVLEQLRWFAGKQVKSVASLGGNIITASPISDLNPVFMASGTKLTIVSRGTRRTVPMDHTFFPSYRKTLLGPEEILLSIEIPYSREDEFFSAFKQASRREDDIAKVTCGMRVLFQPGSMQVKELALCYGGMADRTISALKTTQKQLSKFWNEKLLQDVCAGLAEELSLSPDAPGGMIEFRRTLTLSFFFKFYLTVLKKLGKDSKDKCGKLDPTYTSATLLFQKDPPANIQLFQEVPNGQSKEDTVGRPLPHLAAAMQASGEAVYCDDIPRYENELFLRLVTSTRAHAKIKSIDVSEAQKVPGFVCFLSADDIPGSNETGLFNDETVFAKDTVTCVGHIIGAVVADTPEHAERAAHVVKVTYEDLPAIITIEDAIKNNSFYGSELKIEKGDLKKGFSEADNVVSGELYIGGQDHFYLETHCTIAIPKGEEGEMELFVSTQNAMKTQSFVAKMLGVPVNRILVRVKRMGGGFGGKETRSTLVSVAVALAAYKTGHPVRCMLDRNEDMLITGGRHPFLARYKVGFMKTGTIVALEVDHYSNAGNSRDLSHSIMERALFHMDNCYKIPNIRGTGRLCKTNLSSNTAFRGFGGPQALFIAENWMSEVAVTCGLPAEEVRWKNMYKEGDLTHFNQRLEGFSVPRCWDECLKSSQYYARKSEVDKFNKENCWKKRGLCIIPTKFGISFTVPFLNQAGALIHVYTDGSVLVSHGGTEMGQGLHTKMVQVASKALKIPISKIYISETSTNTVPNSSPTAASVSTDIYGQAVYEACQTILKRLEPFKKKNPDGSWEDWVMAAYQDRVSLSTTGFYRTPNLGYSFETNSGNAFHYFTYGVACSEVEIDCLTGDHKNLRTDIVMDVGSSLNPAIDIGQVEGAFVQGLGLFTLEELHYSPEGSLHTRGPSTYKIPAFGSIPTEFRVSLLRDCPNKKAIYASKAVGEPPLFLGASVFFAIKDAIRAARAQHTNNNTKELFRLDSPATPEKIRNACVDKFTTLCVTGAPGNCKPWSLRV

CYP3A4 = CYP3A4 (Homo sapiens, UniProt P08684); assay: Inhibition of CYP3A4 in human liver microsomes assessed as inhibition of testosterone hydroxylation at 10 uM by HPLC analysis; type: ADME, Microsome; parameters: dose 10 uM; conditions: probe testosterone (hydroxylation)
CYP3A4, sequence (P08684 whole entry): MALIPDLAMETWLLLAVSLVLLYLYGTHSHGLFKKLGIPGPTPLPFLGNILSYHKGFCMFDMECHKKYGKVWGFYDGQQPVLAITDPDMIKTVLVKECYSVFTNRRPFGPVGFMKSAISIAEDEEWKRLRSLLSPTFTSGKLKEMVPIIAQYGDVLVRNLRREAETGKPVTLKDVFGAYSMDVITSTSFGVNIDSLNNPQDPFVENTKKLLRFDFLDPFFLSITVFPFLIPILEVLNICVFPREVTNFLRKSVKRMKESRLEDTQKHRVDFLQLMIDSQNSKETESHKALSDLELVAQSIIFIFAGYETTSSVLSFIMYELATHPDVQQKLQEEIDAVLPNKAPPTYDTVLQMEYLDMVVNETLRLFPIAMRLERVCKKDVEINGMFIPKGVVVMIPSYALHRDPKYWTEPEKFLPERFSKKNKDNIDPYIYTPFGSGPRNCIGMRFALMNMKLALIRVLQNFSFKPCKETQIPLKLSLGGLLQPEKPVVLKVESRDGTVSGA

Rattus norvegicus [4] = assay: Reduction of uric acid level in rat serum at 1 mg/kg, po after 6 hrs by phosphotungstic acid method; type: functional; parameters: scale not given: the % may be the effect or the level left; in short: as §1
[5] = Cmax in rat at 3 mg/kg, po by LC-MS method; type: ADME, organism-based; parameters: dose 3 mg/kg, route oral; conditions: in vivo
In short: (§2)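 After oral dosing to rats, jugular vein blood was collected at predetermined times and centrifuged to plasma. Plasma was mixed with acetonitrile containing an internal standard and centrifuged, and the supernatant was analysed by LC–MS.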

[6] = biological target: T1, Xanthine dehydrogenase/oxidase; assay: Inhibition of bovine milk XOR-mediated uric acid formation at 10 uM after 15 mins by spectrophotometer; conditions: cattle, 0.25 h
[7] = Cmax in rat at 1 mg/kg, po by LC-MS method; type: ADME, organism-based; parameters: dose 1 mg/kg, route oral; conditions: in vivo; in short: as §2
Rattus norvegicus [8] = assay: Reduction of uric acid level in rat serum at 0.3 mg/kg, po after 2 hrs by phosphotungstic acid method; type: functional; parameters: scale not given: the % may be the effect or the level left
In short: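 Test compound dosed orally to rats; blood drawn from orbital sinus 2 or 6 h post-dose, clotted 1 h at room temperature, centrifuged. Serum uric acid measured by phosphotungstic acid method. Mean ± SD of at least three rats.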

[9] = Bioavailability in rat at 3 mg/kg; type: ADME, organism-based; conditions: in vivo
[10] = Half life in rat at 3 mg/kg, po by LC-MS method; type: ADME, organism-based; parameters: dose 3 mg/kg, route oral; conditions: in vivo

Row | SMILES | Activity (Rattus norvegicus [2]) [%] | IC50 [3] [nM] | also measured
1 | CC(C)COc1ccc(-c2n[nH]c(-c3ccncc3)n2)cn1 | 13.4 | 24 | Activity (Rattus norvegicus [1]): 13.4%
2 | c1cncc(-c2n[nH]c(-c3ccncc3)n2)c1 | – | 130 | inhibition at 10 µM (CYP3A4): 10.4%; Activity (Rattus norvegicus [4]; dose 1 mg/kg): -7.7%
3 | CC(C)COc1ccc(-c2n[nH]c(-c3ccncc3)n2)cc1C#N | 36.3 | 4.9 | –
4 | Clc1cc(-c2n[nH]c(-c3ccncc3)n2)ccn1 | – | 7.9 | inhibition at 10 µM (CYP3A4): 54.1%; Cmax [5]: 4360 ng/mL; Activity (Rattus norvegicus [4]; dose 1 mg/kg): 26.5%
5 | CSc1cc(-c2nc(-c3ccnc(C#N)c3)n[nH]2)ccn1 | -3.7 | – | –
6 | CC(C)COc1cc(-c2nc(-c3ccnc(C#N)c3)n[nH]2)ccn1 | 1.9 | – | –
7 | CC(C)CSc1cc(-c2nc(-c3ccnc(C#N)c3)n[nH]2)ccn1 | -1.4 | – | –
8 | N#Cc1cc(-c2n[nH]c(-c3ccnc(-c4ccccc4)c3)n2)ccn1 | 4.2 | – | –
9 | N#Cc1cc(-c2n[nH]c(-c3ccnc(Cl)c3)n2)ccn1 | 33.6 | 39 | inhibition at 10 µM (CYP3A4): 3.6%; Cmax [5]: 5340 ng/mL
10 | N#Cc1cc(-c2n[nH]c(-c3ccnc(C#N)c3)n2)ccn1 | 32 | 18 | –
11 | Brc1cc(-c2n[nH]c(-c3ccncc3)n2)ccn1 | -6.2 | 9.9 | –
12 | Fc1cc(-c2n[nH]c(-c3ccncc3)n2)ccn1 | -0.2 | 48 | inhibition at 10 µM (CYP3A4): 40.2%
13 | c1ccc(-c2cc(-c3n[nH]c(-c4ccncc4)n3)ccn2)cc1 | -0.4 | 6.8 | –
14 | c1cc(-c2n[nH]c(-c3ccncc3)n2)ccn1 | – | 170 | inhibition at 10 µM (CYP3A4): 18.5%; Activity (Rattus norvegicus [4]; dose 1 mg/kg): -6.8%
15 | c1ccc(-c2n[nH]c(-c3ccncc3)n2)nc1 | – | – | inhibition at 10 µM (CYP3A4): 20.3%; inhibition at 10 µM [6]: 31%
16 | Cc1cc(-c2nc(-c3ccncc3)n[nH]2)ccn1 | -0.4 | 28 | inhibition at 10 µM (CYP3A4): 24.7%; Cmax [7]: 1240 ng/mL
17 | Cc1cc(-c2n[nH]c(-c3ccnc(C)c3)n2)ccn1 | 26.1 | 310 | inhibition at 10 µM (CYP3A4): 15.3%
18 | N#Cc1ccc(-c2n[nH]c(-c3ccncc3)n2)cn1 | – | 38 | Activity (Rattus norvegicus [4]; dose 0.3 mg/kg, in the assay text read “at 0.3 mg/kg” for “at 1 mg/kg”): -4%

Row | SMILES | Activity (Rattus norvegicus [2]) [%] | IC50 [3] [nM] | also measured
19 | Cc1cc(-c2nc(-c3ccc(OCC(C)C)nc3)n[nH]2)ccn1 | 13 | 170 | –
20 | CC(C)COc1ccc(-c2n[nH]c(-c3ccnc(C#N)c3)n2)cn1 | – | 590 | Activity (Rattus norvegicus [1]): -6.1%
21 | Cc1cc(-c2nc(-c3ccc(Cl)c([N+](=O)[O-])c3)n[nH]2)ccn1 | 19.8 | 30 | –
22 | COc1ccc(-c2n[nH]c(-c3ccncc3)n2)cc1[N+](=O)[O-] | 19.6 | 3.3 | –
23 | O=[N+]([O-])c1cc(-c2n[nH]c(-c3ccncc3)n2)ccc1Cl | 0.9 | 4.7 | –
24 | CSc1cc(-c2nc(-c3ccnc(C)c3)n[nH]2)ccn1 | 19.2 | 170 | –
25 | Cc1cc(-c2n[nH]c(-c3ccnc(-c4ccccc4)c3)n2)ccn1 | 8 | 59 | –
26 | Cc1cc(-c2n[nH]c(-c3ccnc(OCC(C)C)c3)n2)ccn1 | 2.3 | 63 | Cmax [5]: 1440 ng/mL
27 | Cc1cc(-c2n[nH]c(-c3ccnc(SCC(C)C)c3)n2)ccn1 | 4.5 | 46 | –
28 | Cc1cc(-c2n[nH]c(-c3ccnc(C#N)c3)n2)ccn1 | 41.1 | 59 | inhibition at 10 µM (CYP3A4): 4.7%; Cmax [5]: 3970 ng/mL
29 | Cc1cc(-c2n[nH]c(-c3ccnc(Cl)c3)n2)ccn1 | 32.9 | 89 | Cmax [5]: 4070 ng/mL
30 | COc1ccc(-c2n[nH]c(-c3ccnc(C)c3)n2)cc1[N+](=O)[O-] | 19.3 | 17 | –
31 | COCCOCCOc1ccc(-c2nc(-c3ccnc(C)c3)n[nH]2)cc1C#N | 52 | 31 | –
32 | Cc1cc(-c2nc(-c3ccc(OCC(C)C)c([N+](=O)[O-])c3)n[nH]2)ccn1 | 39.1 | 10 | –
33 | CC(C)COc1ccc(-c2n[nH]c(-c3ccncc3)n2)cc1[N+](=O)[O-] | 33.7 | 3.7 | –
34 | Cc1cc(-c2nc(-c3ccc(OCC(C)C)c(C#N)c3)n[nH]2)ccn1 | 46 | 17 | –
35 | Oc1ncnc2[nH]ncc12 [ALLOPURINOL] | -3.3 | – | Activity (Rattus norvegicus [8]): 35.9%
36 | N#Cc1cc(-c2n[nH]c(-c3ccncc3)n2)ccn1 [TOPIROXOSTAT] | 51.1 | 5.3 | inhibition at 10 µM (CYP3A4): 18.6%; bioavailability [9]: 69.6%; Activity (Rattus norvegicus [8]): 59.9%; half-life [10]: 19.7 h

From ChEMBL document CHEMBL1154315, “Discovery of 3-(2-cyano-4-pyridyl)-5-(4-pyridyl)-1,2,4-triazole, FYX-051 - a xanthine oxidoreductase inhibitor for the treatment of hyperuricemia [corrected]” (Bioorg Med Chem Lett, 2009)
